Screens as filed in PubChem.
Autophagy HCS = alters autophagy in cells. MEF GFP-LC3 puncta imaging; test concentration mostly 10 µM. calls only at 10 µM (by protocol). actives 0.98% (n = 190,000). AID 463193;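 active = percentage of spot-positive cells more than 3 SD above its plate mean, without a fluorescence outlier flag or 80% toxicity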;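 also: spot-positive cell cutoff set from DMSO-treated cells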
CHOP inhibitor = CHOP inhibition in unfolded protein response; actives 3.8% (n = 220,000); CHO-K1 CHOP-promoter luciferase, tunicamycin-induced, 15-18 h; inhibition, % at 10 µM;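 active = compounds that reduced the stress-induced luciferase reporter signal by more than about 70% of percent inhibition, limit read from the data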;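 also: 0% = tunicamycin plus vehicle and 100% = wells without tunicamycin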
Dynein transport = dynein cargo transport inhibition; 3617.4 mouse cells, GR-EGFP nuclear translocation imaging; test concentration mostly 20 µM; stimulated with dexamethasone, 1 µM; hits give low values; z-score, hits read low; actives 0.47% (n = 220,000);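 active = plate z-score of nuclear minus cytoplasmic receptor signal below a set negative limit, without overly bright fluorescence or cell loss, cut at about -3.5 in these data, passing the limit was not always enough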;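 also: z-score of nuclear minus cytoplasmic ring GR-EGFP intensity difference per well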
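Schedule: 48 h induction, then 1 h compound, then 30 min agonist, 37 °C. Buffer or medium: tetracycline-free induction medium containing charcoal-stripped FBS. Reagent: 1.0 µM final dexamethasone stimulus. Evaluation: nuclear versus cytoplasmic GR-EGFP signal, averaged per well. Signal: high-content fluorescence imaging after fixation.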
MT stabilize HCS = microtubule stabilizers in HeLa cells; % tubulin-high responders, % at 10 µM; AID 2205; actives 0.83% (n = 200,000); HeLa tubulin immunostaining HCS, 24 h; share of cells brighter than vehicle mean+2SD;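 active = plate Z-score above 3 for both tubulin-high and condensed-nucleus cell shares, with cell loss under 80%, at 10 µM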;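 also: anti alpha tubulin signal scored within the nucleus-defined area of each cell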
b-catenin transl = alters nuclear translocation of beta-catenin in HeLa cells; immunofluorescence imaging; nuclear translocation activity, % at 5 µM; actives 0.3% (n = 190,000);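 active = nuclear translocation activity above 50% at 5 µM, with a well cell count of 50 or more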;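 also: per-cell ratio of nuclear to cytoplasmic median beta-catenin stain intensity; plate controls were DMSO negative control for no effect and GSK-3 inhibitor IX positive control for full effect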
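Signal – beta-catenin immunofluorescence imaging with DAPI · Test system – human HeLa cell line · Dosing – 5 µM primary single dose, 0.1% DMSO, 0.02–20 µM confirmation series · Measure – % activation, nuclear-to-cytoplasmic median beta-catenin signal ratio per cell · Incubation – 24 h compound exposure at 37°C, 5% CO2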
Lmaj promast = reduces viability of Leishmania major promastigotes; resazurin fluorescence viability; actives 9% (n = 200,000); inhibition, % at 10 µM; in the data active = inhibition above about 50%;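 also: promastigotes grown with compound for 44 hours at 28 °C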
* hit, by the source's call; i = inactive; . = not tested or not shown; + = active, no number; ! = a repeat was not active. Hits are enriched below; roughly 12% of the tested compounds scored in any of these assays.

SMILES | Autophagy HCS | CHOP inhibitor | Dynein transport | MT stabilize HCS | b-catenin transl | Lmaj promast
Cc1ccc(Cn2nnc(C(=O)Nc3cccc(C)c3C)c2N)cc1 | i | 8 | -0.7 | 5 | . | -6
CC(=O)c1cccc(NC(=O)CN(C)Cc2ccc(OC(F)F)cc2)c1 | . | 2 | -0.76 | . | 2 | .
CCn1cc(CN2CCc3c([nH]c4ccccc34)C2c2cccc(O)c2)c(C)n1 (stereo not given) | i | 16 | -0.36 | 3 | 0 | -2
Cc1ccc2cc3cc(C(=O)NCCCN4CCc5ccccc5C4)oc3nc2c1 | i | 41 | -1.5 | 5 | -2 | 97*
O=c1[nH]c2ccc(F)cc2[nH]c1=O | + | 12 | 0.42 | 4 | 1 | -3
O=C1CC(c2ccc(Cl)c([N+](=O)[O-])c2)c2ccc3ccccc3c2N1 (stereo not given) | i | 36 | 0.32 | 2 | -2 | 100*
Cc1csc(-c2cnn(-c3ccccc3)c2NC(=O)c2cccc(C(F)(F)F)c2)n1 | i | -2 | -0.47 | 2 | -3 | 27
CCCC(=O)NC(=S)c1c(C)n(C)n(-c2ccccc2)c1=O | i | 3 | -0.11 | 3 | 2 | -8
C=CCOc1ccc(/C=C2\SC(=S)N(C(C(=O)O)c3ccccc3)C2=O)cc1 (stereo not given) | . | 90* | -0.76 | . | -1 | .
COC(=O)CN1C(=S)N(c2ccc(Cl)cc2)C(=O)C1CC(=O)Nc1ccc(F)cc1 (stereo not given) | i | 29 | 1.4 | 5 | -1 | -4
CC(=O)Nc1ccc(Nc2cc(C)nc3c(-c4ccccc4)c(C)nn23)cc1 | i | 42 | 0.32 | 5 | 1 | 85*
C=CCn1c(SCC(=O)Nc2ccccc2OC)nnc1-c1ccccn1 | i | 43 | -0.22 | 24* | -1 | 12
COC(=O)c1ccc(Nc2cc(C)nc(-c3ccccc3O)n2)cc1 | i | -35 | -0.47 | 4 | . | -5
O=C(COc1ccccc1-c1ccccc1)N/N=C/c1ccc2ccccc2c1 | i | -61 | 0.42 | 5 | 131* | 41
Nc1nc(Nc2cccc(Cl)c2)nc(NCc2ccco2)c1[N+](=O)[O-] | . | 0 | -0.96 | . | 1 | .
O=Cc1cc2ccccc2nc1SCc1ccc(Cl)cc1 | i | 56 | -0.61 | 28* | 4 | 97*
C/C(=N\NC(=O)Cc1csc(N2CCOCC2)n1)c1ccc(Cl)c(Cl)c1 | i | 41 | 1.7 | 2 | 0 | 12
COc1ccc(-c2nc(SCC(=O)Nc3nccs3)c(-c3ccc(Cl)cc3)[nH]2)cc1 | i | 3 | -0.42 | 15* | 0 | 35
Cc1cccc(C)c1Nc1c(-c2ccccn2)nc2ccccn12 | i | 71* | -0.44 | 4 | -4 | 100*
CC1CC(=O)N(c2ccc(NCc3ccccc3Cl)c([N+](=O)[O-])c2)C1=O (stereo not given) | i | 14 | -0.96 | 3 | -2 | 68*
Nc1c(C(=O)N/N=C/c2cccnc2)oc2nc(-c3ccccc3)cc(-c3ccco3)c12 | . | -9 | -0.3 | . | 1 | .
O=C(COC(=O)c1ccccc1)NCc1ccco1 | i | 6 | 0.14 | 2 | -1 | -8
Cc1c(Nc2nc3ccccc3nc2N2CCN(c3ccccc3)CC2)c(=O)n(-c2ccccc2)n1C | i | 2 | -0.17 | 2 | -5 | 53*
CCOC(=O)c1c(C)[nH]c(C(=O)OCCOc2ccc(Cl)cc2)c1C | i | 72* | 3.6 | 5 | 0 | 3
CCOc1ccc(C(=O)NC(=S)Nc2ccc(N3CCCCC3)cc2)cc1[N+](=O)[O-] | i | -17 | 0.18 | 5 | 0 | 99*
SMILES | Autophagy HCS | CHOP inhibitor | Dynein transport | MT stabilize HCS | b-catenin transl | Lmaj promast
Cc1ccc(/C=C2/NC(=O)N(Cc3ccc(Br)cc3)C2=O)o1 | i | 105* | -0.3 | 5 | 5 | -11
CC(C)(CO)Cc1cc(C(C)(C)C)c(O)c(C(C)(C)C)c1 | . | -37 | . | . | . | .
Cc1ccc(CSc2nnc3ccc(-c4ccncc4)nn23)cc1 | i | 36 | -0.34 | 2 | 1 | 17
Cc1ccc(NC(=O)CCC(=O)c2ccc(F)cc2)cc1Cl | i | 79* | -0.46 | 1 | 0 | -1
O=S(=O)(Nc1nc2ccccc2nc1N1CCN(c2ccccn2)CC1)c1ccc(Cl)cc1 | i | 5 | 0.71 | 3 | -3 | 66*
COC(CNC(=O)c1cccnc1)OC | i | 3 | 0.43 | 3 | -1 | -2
O=C(c1c[nH]c(C(=O)N2CCN(c3ccccc3F)CC2)c1)c1cccc(Cl)c1Cl | i | 48 | -0.02 | 23* | 0 | 7
O=C(N=NC(=O)c1ccc2c(O)n(CC3CCCO3)c(O)c2c1)c1cccnc1 (stereo not given) | . | 6 | 0.21 | . | 0 | .
CCN1C(=O)/C(=C\c2nc3ccccc3c(=O)n2-c2ccccc2)c2ccccc21 | i | 2 | -2.5 | 4 | -1 | 77*
CC(C)(CSc1ncccn1)NS(=O)(=O)c1ccccc1 | i | 2 | -0.69 | 1 | 2 | -1
NC(=S)N/N=C/c1ccccc1OCCSc1ccc(Cl)cc1 | i | 31 | 0.25 | 3 | 2 | 100*
COc1ccc(CC(=O)NC(C)(C)CC(C)=O)cc1OC | i | -9 | -0.93 | 4 | 0 | -3
CCN(CC)C(=S)SCC(=O)c1ccccc1 | i | -20 | 0.059 | 3 | 2 | 1
O=C(Cc1ccccc1)N/N=C/c1ccc(OC(=O)/C=C\c2ccco2)cc1 | i | -4 | -0.5 | 3 | 3 | -8
C/C(N)=C(/C#N)C(=O)CSc1nnc(Nc2cccc(C)c2)s1 | i | -11 | -1.1 | 5 | -1 | 76*
COc1ccc(CN2CCN(C3CCOCC3)CC2CCO)c(C)c1C (stereo not given) | i | 17 | 0.99 | 4 | -1 | 81*
CCOC(=O)C1CCCN(c2c(N3CCN(c4ccccn4)CC3)c(=O)c2=O)C1 (stereo not given) | i | 6 | 0.16 | 3 | 1 | -2
COc1ccc(O)c(/C=N/Nc2nc(Nc3ccccc3)nc(-n3nc(C)cc3C)n2)c1 | i | 11 | 0.77 | 4 | -3 | 101*
CCN1C(=O)/C(=C2\C=Cc3cc(C)ccc3N2CC)OC1=S | + | -29 | -0.96 | 4 | -2 | 2
O=C(c1cc2sccc2n1Cc1ccccc1)N1CCCc2ccccc21 | i | 32 | 0.2 | 2 | 6 | 63*
c1ccc(N2CCN(c3ccccc3)C2c2ccncc2)cc1 | i | -2 | -0.21 | 3 | -7 | 82*
CCOc1nc(OCC)c2cnn(C)c2n1 | . | 24 | 0.37 | . | -1 | .
O=C(/C=C/c1ccccc1)NC(NC(=S)Nc1ccc(C(=O)O)cc1)C(Cl)(Cl)Cl (stereo not given) | i | 43 | -0.28 | 2 | 0 | 0
